Screens as filed in PubChem BioAssay.
MC4R ag barr: agonists of human melanocortin 4 receptor (MC4R) beta-arrestin. activation, % at 8.9 µM. U2OS MC4R beta-arrestin complementation, luminescence; percent of melanotan II response, DMSO zero. AID 540308. 0.98% of 360,000 active. P32245;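 active means activation above a per-plate cutoff, the mean activation of sample wells on that plate plus 3 SD, cut at about 8% in these data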
Target sequence (P32245 whole entry, looked up): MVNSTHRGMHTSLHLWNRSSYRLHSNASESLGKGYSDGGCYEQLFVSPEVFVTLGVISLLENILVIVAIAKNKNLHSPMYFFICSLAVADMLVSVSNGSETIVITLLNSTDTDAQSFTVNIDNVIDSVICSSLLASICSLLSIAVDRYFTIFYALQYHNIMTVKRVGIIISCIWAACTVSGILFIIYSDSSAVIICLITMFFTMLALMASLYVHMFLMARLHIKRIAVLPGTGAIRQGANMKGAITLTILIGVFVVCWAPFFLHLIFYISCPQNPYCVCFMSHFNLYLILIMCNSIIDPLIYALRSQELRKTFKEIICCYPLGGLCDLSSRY
EBI2 block: blocks human EBI2 receptor beta-arrestin signaling; EBI2 beta-arrestin recruitment, luminescence, 7a,25-OHC stimulated; AID 651636; inhibition, % at 5 µM; P32249; 0.81% of 360,000 active; in the data active means inhibition above about 38%;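 further: enzyme fragment complementation signal reports receptor beta-arrestin coupling in cells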
Target sequence (P32249 whole entry, looked up, the tested form may be a part): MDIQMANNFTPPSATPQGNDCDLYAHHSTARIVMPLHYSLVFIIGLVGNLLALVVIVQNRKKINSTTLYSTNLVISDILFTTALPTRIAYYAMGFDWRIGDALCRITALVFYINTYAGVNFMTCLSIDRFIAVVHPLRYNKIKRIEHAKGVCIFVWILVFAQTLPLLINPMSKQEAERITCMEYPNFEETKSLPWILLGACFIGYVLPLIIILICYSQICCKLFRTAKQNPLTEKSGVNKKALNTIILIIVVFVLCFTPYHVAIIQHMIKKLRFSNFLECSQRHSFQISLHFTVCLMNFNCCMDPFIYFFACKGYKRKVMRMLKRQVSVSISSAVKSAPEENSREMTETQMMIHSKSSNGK
MC4R antag cAMP: blocks human MC4R cAMP signaling | MC4R-expressing cells, MTII-stimulated cAMP, LANCE TR-FRET | inhibition, % at 6.5 µM | 0.48% of 360,000 active | P32245;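 active means inhibition above its plate's cutoff, the mean of tested wells on that plate plus 3 SD, cut at about 29% in these data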
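Assay system: U2OS-MC4R stable cell line; Also added: Melanotan II; Technique: Eu-cAMP/anti-cAMP TR-FRET, emission 671 nm; Times: 30-min compound, 1-h challenge, 1-h detection, room temperature.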
Myeloid diff 2: myeloid differentiation induction; ER-HoxA9 myeloid progenitors, lysozyme-GFP differentiation, flow cytometry; calls only at 10 µM; 1% of 360,000 active; AID 624256;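 active means normalized GFP-positive differentiation at or above the plate's own cutoff, the solvent-only control mean plus 3 SD; inconclusive means no clear call, values can overlap the other calls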;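 further: cells exposed to compound for four days before flow analysis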
Exocytosis inh: lytic granule exocytosis inhibition; TALL-104 LAMP-1 surface exposure, flow cytometry; cells stimulated with thapsigargin and PMA; inhibition, % at 10 µM; 0.66% of 360,000 active; AID 651702;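 active means inhibition above about 55%, limit read from the data; inconclusive means no clear call, values can overlap the other calls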
U2OS cAMP counter: counter-screen for MC4R antagonists: nonselective cAMP signaling inhibitors | shares compounds with MC4R antag cAMP | parental U2OS, forskolin cAMP, LANCE TR-FRET | inhibition, % at 6.5 µM | 26% of 1,600 active | AID 602193;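 active means mean inhibition over triplicates above the low-control well mean plus 3 SD, set per campaign, cut at about 13% in these data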;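 further: signal is single emission at 671 nm which falls as cellular cAMP rises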
MC4R cAMP antag: human MC4R cAMP antagonism confirmation | MC4R-expressing cells, MTII-stimulated cAMP, TR-FRET | inhibition, % at 6.5 µM | 27% of 1,600 active | AID 602195 | shares compounds with MC4R antag cAMP; in the data active means inhibition above about 29%
Numbers stand for hits. Compounds with a hit are over-represented: about 3.7% of the library has one in this group of screens.

Screening COc1cccc2[nH]c3c(Cl)ncnc3c12 returned MC4R ag barr inactive, EBI2 block inactive, MC4R antag cAMP 28.6, Myeloid diff 2 inactive, Exocytosis inh inactive, U2OS cAMP counter inactive and MC4R cAMP antag inactive.
Screening COc1ccc(/C=C/S(=O)(=O)NCc2ccccc2)cc1OC returned MC4R ag barr inactive, EBI2 block inactive, MC4R antag cAMP inactive, Myeloid diff 2 inactive and Exocytosis inh inactive.
`O=C(CSc1nnc(NC(=O)c2ccc(F)cc2F)s1)NC1CCCC1` gave MC4R ag barr inactive, EBI2 block inactive, MC4R antag cAMP inactive, Myeloid diff 2 inactive and Exocytosis inh inactive.
For CC(=O)NC(CC(=O)OCC(=O)c1c(N)n(C)c(=O)n(C)c1=O)c1ccccc1 (centres undefined) the results were MC4R ag barr inactive, EBI2 block inactive, MC4R antag cAMP 30, Myeloid diff 2 inactive, Exocytosis inh inactive, U2OS cAMP counter inactive and MC4R cAMP antag inactive.
`O=C1C=CC(=O)N1CCNc1ncc(C(F)(F)F)cc1Cl` gave MC4R ag barr inactive, EBI2 block inactive, MC4R antag cAMP 52.8, Myeloid diff 2 inconclusive, Exocytosis inh inactive, U2OS cAMP counter inactive and MC4R cAMP antag inactive.
`CCOc1ccc(OCCC(=O)OCC(=O)N2CCN(S(=O)(=O)c3ccc(C)cc3C)CC2)cc1` gave MC4R ag barr inactive, EBI2 block inactive, MC4R antag cAMP inactive, Myeloid diff 2 inactive and Exocytosis inh inactive.
`CC(=O)Nc1cccc(Oc2cc(C#N)c(C#N)cc2N2CCCCCC2)c1` gave MC4R ag barr inactive, EBI2 block inactive, MC4R antag cAMP 33.1, Myeloid diff 2 inactive, Exocytosis inh inactive, U2OS cAMP counter inactive and MC4R cAMP antag inactive.
For Cc1ccc(OCC(=O)NNC(=O)C2CCN(c3nc(C)cc(C)n3)CC2)cc1 the results were MC4R ag barr inactive, EBI2 block inactive, MC4R antag cAMP 28.6, Myeloid diff 2 inactive, Exocytosis inh inactive, U2OS cAMP counter inactive and MC4R cAMP antag inactive.
For O=C1CSC(c2cccnc2)N1Cc1cccnc1 (centres undefined) the results were MC4R ag barr inactive, EBI2 block inactive, MC4R antag cAMP 29.4, Myeloid diff 2 inactive, Exocytosis inh inactive, U2OS cAMP counter inactive and MC4R cAMP antag inactive.
Cn1c(=O)c2c(-c3ccccc3)n(-n3cnnc3)cc2n(C)c1=O was read as MC4R ag barr inactive, EBI2 block inactive, MC4R antag cAMP 29, Myeloid diff 2 inactive, Exocytosis inh inactive, U2OS cAMP counter inactive and MC4R cAMP antag inactive.
For CCCCN(CC)C(=O)c1cc2c(=O)[nH]c3ccc(C)cc3c2s1 the results were MC4R ag barr inactive, EBI2 block inactive, MC4R antag cAMP inactive, Myeloid diff 2 inactive and Exocytosis inh inactive.
`CCCCCCSc1cccc(-c2nc3cc(C)ccn3c2NCc2ccccc2)c1` gave MC4R ag barr inactive, EBI2 block inactive, MC4R antag cAMP inactive, Myeloid diff 2 inactive and Exocytosis inh inactive.
For O=C(Nc1ccc(F)cc1)c1cc(-c2ccccn2)nc2c(Cl)cccc12 the results were MC4R ag barr inactive, EBI2 block inactive, MC4R antag cAMP 30, Myeloid diff 2 inactive, Exocytosis inh inactive, U2OS cAMP counter 35 and MC4R cAMP antag 42.
Screening COc1ccc2[nH]c3c(=S)nc[nH]c3c2c1 returned MC4R ag barr inactive, EBI2 block inactive, MC4R antag cAMP 38, Myeloid diff 2 inactive, Exocytosis inh inactive, U2OS cAMP counter inactive and MC4R cAMP antag inactive.
Nc1ncnc2c1ncn2[C@@H]1O[C@H](CNCc2cccc(C#Cc3ccccc3)c2)[C@@H](O)[C@H]1O was read as MC4R ag barr inactive, EBI2 block inactive, MC4R antag cAMP inactive, Myeloid diff 2 inactive and Exocytosis inh inactive.
For Cc1cc(C)c(NC(=S)NC(=O)c2ccc(-c3ccccc3)cc2)c(C)c1 the results were MC4R ag barr inactive, EBI2 block inactive, MC4R antag cAMP 32.0, Myeloid diff 2 inactive, Exocytosis inh inactive, U2OS cAMP counter inactive and MC4R cAMP antag inactive.
`COC(=O)c1ccc(C2c3[nH]c4ccccc4c3C[C@H]3C(=O)N(C4CCN(Cc5ccccc5)CC4)CC(=O)N23)cc1` (some centres undefined) gave MC4R ag barr inactive, EBI2 block inactive, MC4R antag cAMP 36.9, Myeloid diff 2 inactive, Exocytosis inh inactive, U2OS cAMP counter inactive and MC4R cAMP antag inactive.
`c1ccc(-c2noc(CN3CCCC(OCc4ccccn4)C3)n2)cc1` (centres undefined) gave MC4R ag barr inactive, EBI2 block inactive, MC4R antag cAMP 31.1, Myeloid diff 2 inactive, Exocytosis inh inactive, U2OS cAMP counter inactive and MC4R cAMP antag inactive.
O=C(/C=C/[C@H]1O[C@@H](n2ccc(=O)[nH]c2=O)[C@H](O)[C@@H]1O)NCc1ccco1 was read as EBI2 block inactive, Myeloid diff 2 inactive and Exocytosis inh inactive.
For CN(NS(=O)(=O)c1ccc(Br)cc1)c1nc(C(F)(F)F)nc2ccccc12 the results were MC4R ag barr inactive, EBI2 block inactive, MC4R antag cAMP 32, Myeloid diff 2 inactive, Exocytosis inh inactive, U2OS cAMP counter inactive and MC4R cAMP antag inactive.
`CC(C)c1ccc(/C=C/C(=O)O)cc1` gave MC4R ag barr inactive, EBI2 block inactive, MC4R antag cAMP inactive, Myeloid diff 2 inactive and Exocytosis inh inactive.
Screening CCCOc1ccc(C(=O)c2ccccc2C(=O)OC2CCOC2=O)cc1OCCC (centres undefined) returned MC4R ag barr inactive, EBI2 block inactive, MC4R antag cAMP 30, Myeloid diff 2 inactive, Exocytosis inh inactive, U2OS cAMP counter inactive and MC4R cAMP antag inactive.
COc1ccc(C(=O)N/C(=C\c2ccc(Cl)cc2)C(=O)NCc2ccncc2)cc1 was read as MC4R ag barr inactive, EBI2 block inactive, MC4R antag cAMP inactive, Myeloid diff 2 inactive and Exocytosis inh inactive.
CN1C[C@@H]2[C@@H]3C(=O)N(C)C(=O)[C@@H]3[C@](C)(C1=O)N2C(=O)c1ccc(F)cc1 was read as MC4R ag barr inactive, EBI2 block inactive, MC4R antag cAMP inactive, Myeloid diff 2 inactive and Exocytosis inh inactive.
Screening COc1cccc(C(=O)NC23CC4CC(CC(C4)C2)C3)c1 returned MC4R ag barr inactive, EBI2 block inactive, MC4R antag cAMP inactive, Myeloid diff 2 inactive and Exocytosis inh inactive.
`Cc1cccc(C)c1NC(=O)C1(C)CN(S(C)(=O)=O)CC(=O)N1C1CC1` (centres undefined) gave EBI2 block inactive, Myeloid diff 2 inactive and Exocytosis inh inactive.
`Cc1ccc2cc(C#N)c(SCc3nnc(-c4ccccc4[N+](=O)[O-])o3)nc2c1` gave MC4R ag barr inactive, EBI2 block inactive, MC4R antag cAMP inactive, Myeloid diff 2 inactive and Exocytosis inh inactive.
`CCN1CC=C2C(C#N)=C(N)C(C#N)(C#N)C(CCc3ccccc3)C2C1` (centres undefined) gave MC4R ag barr inactive, EBI2 block inactive, MC4R antag cAMP inactive, Myeloid diff 2 inactive and Exocytosis inh inactive.
